Bioassay records deposited in PubChem by Sanford-Burnham Center for Chemical Genomics.
hIAP act: human IAP activation | P09923 | activation factor at 10 µM | 330,000 tested, 0.16% active | purified human IAP, CDP-Star luminescence, 30 min; hits give high values; 1 = vehicle-only enzyme, 0 = enzyme-free background;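 active = activation factor of the enzyme at least 2-fold when tested at 20 µM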
Target sequence (P09923 whole entry, looked up): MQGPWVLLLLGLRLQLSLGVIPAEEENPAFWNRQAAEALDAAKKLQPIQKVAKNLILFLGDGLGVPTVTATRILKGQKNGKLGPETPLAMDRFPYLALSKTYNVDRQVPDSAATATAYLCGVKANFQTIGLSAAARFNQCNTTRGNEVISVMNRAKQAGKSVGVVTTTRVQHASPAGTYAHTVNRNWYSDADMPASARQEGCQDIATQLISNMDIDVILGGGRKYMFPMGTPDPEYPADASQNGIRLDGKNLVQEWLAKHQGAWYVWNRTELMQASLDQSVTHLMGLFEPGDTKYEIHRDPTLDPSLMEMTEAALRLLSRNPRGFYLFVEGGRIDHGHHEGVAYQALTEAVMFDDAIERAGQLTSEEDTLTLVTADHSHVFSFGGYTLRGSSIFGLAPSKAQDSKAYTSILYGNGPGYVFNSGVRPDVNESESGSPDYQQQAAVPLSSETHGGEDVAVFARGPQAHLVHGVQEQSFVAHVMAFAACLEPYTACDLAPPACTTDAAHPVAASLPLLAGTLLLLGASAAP
bIAP inh: blocks bovine intestinal alkaline phosphatase activity; 190,000 tested, under 10 active; purified bovine IAP, CDP-star luminescence, 30 min; AID 1019; inhibition, % at 20 µM;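 active = over 50% inhibition of intestinal alkaline phosphatase at 20 µM in the single-dose screen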
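Assay system: bovine IAP enzyme; medium: DEA buffer 100 mM, pH 9.8, with MgCl2 1.0 mM, ZnCl2 0.02 mM; doses: 20 µM single dose; incubation: enzyme reaction for 30 min at room temperature; detection: CDP-star luminescence signal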
hIAP block: human IAP inhibition. purified IAP, CDP-Star luminescence, 30 min. inhibition, % at 10 µM. P09923. AID 2544. 330,000 tested, 0.12% active;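 active = inhibition reaching a set limit with compound at 10 µM in the primary screen, cut at about 35% in these data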;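 also: plate controls were DMSO wells with enzyme for no effect and no-enzyme buffer wells for full effect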
bIAP act: increases bovine intestinal alkaline phosphatase activity; activation factor at 20 µM; 200,000 tested, 0.17% active; AID 1016; purified bovine IAP, CDP-star luminescence, 30 min; hits give high values; fold of DMSO-control signal, blank-subtracted;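 active = activation factor of 2 or more at 20 µM, a signal rise over negative controls twice the positive control's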
mIAP activ: mouse IAP activation; muIAP, CDP-Star luminescence, 30 min; hits give high values; 1 = vehicle-only enzyme signal, 0 = enzyme-free wells; AID 2805; activation factor at 10 µM; 330,000 tested, 0.24% active;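 active = activation factor of at least 2 at 20 µM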
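Assay system: mouse IAP enzyme / Compound: DMSO-dissolved test compounds / Timing: 30 min, room temperature / Measured by: luminescence from enzymatic CDP-Star hydrolysis / Control set: DMSO-only wells, enzyme-free buffer wells as negative control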
mIAP inh: mouse IAP inhibition; purified mouse IAP, CDP-Star luminescence, 30 min; inhibition, % at 10 µM; 330,000 tested, 0.2% active;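 active = inhibition of at least 40% at 10 µM in the primary screen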;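 also: plate controls were DMSO with enzyme for no effect and no enzyme wells for full effect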
hIAP act conf: human IAP activation confirmation | activation (%Activity, negative = activation), % at 8.3 µM | 880 tested, 10% active | purified IAP, CDP-Star luminescence, 30 min; hits give low values | AID 434926 | shares compounds with hIAP act;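 active = at least twofold enzyme activation in any of six single-dose repeats, which the averaged readout prints as negative percent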
* hit, by the source's call; i = inactive; x = no result shown. Hits are enriched below; roughly 0.77% of the tested compounds scored in any of these assays.

SMILES	hIAP act	bIAP inh	hIAP block	bIAP act	mIAP activ	mIAP inh	hIAP act conf
c1ccc2[nH]c(CCCCc3nc4ccccc4[nH]3)nc2c1	1.43	x	-42.8	x	1.06	-5.6	x
NC(=O)c1ccc(NC(=O)COC(=O)c2c[nH]c3ccccc23)cc1	1.17	x	-17.3	x	1.02	-2.4	x
COc1cccc(NC(=O)CN(C)S(=O)(=O)c2ccc3c(c2)CCC(=O)N3)c1	0.824	x	17.6	x	1.1	-9.9	x
COC(=O)c1nnn(-c2nonc2N)c1CSc1nc2ccccc2o1	3.27*	-0.8	-227.4	1	0.938	6.2	-0.4
O=C(NC(=S)NNC(=O)c1ccccc1O)c1cccnc1	2.05*	-8.3	-105.5	1.1	0.834	16.6	-0.9
CN1C(=O)/C(=C\c2cc(N=Nc3ccccc3)ccc2O)SC1=S	0.616	27.0	38.3*	0.7	0.739	26.1	2.7
O=C(CNC(=O)N1CC(=O)Nc2ccccc21)Nc1nccs1	1.04	x	-4.4	x	0.992	0.8	x
O=C(O)/C(=C\c1ccccc1)c1ccc2ccccc2c1	0.622	x	37.8*	x	1.05	-5.4	5.9
C/C(CC(=O)Nc1ccc2ccccc2c1)=N\NC(=O)c1cnccn1	1.09	14.0	-8.9	0.9	0.938	6.2	x
O=c1c2cc(O)c(O)cc2oc2cc(O)c(C3OC(CO)C(O)C(O)C3O)c(O)c12 (configuration not stated)	0.177	x	82.3*	x	0.695	30.5	-148.3*
CC(=O)c1ccc(N=Nc2ccc(N(C)C)cc2)cc1	1.16	9.9	-16.2	0.9	0.966	3.4	x
Brc1cccc(C2Nc3cccc4cccc(c34)N2)c1	0.779	x	22.1	x	0.882	11.8	x
Cn1cccc1-c1cc(C(=O)N/N=C/c2cc(Br)ccc2O)[nH]n1	2.54*	x	-153.9	x	0.714	28.6	-2.1
COc1ccc(NC(=O)/C(C#N)=C\c2ccc(N3CCOCC3)o2)cc1	0.611	39.6	38.9*	0.6	0.795	20.5	2.5
O=C(NCCN1CCCCC1)Nc1ccc(F)c(Cl)c1	0.897	9.7	10.3	0.9	1.14	-13.7	x
COc1cccc(/C=N/NC(=O)CNC(=O)c2ccncc2)c1O	2.16*	x	-116.0	x	0.946	5.4	-41.6
c1ccc(-n2ncc3c2ncn2nnnc32)cc1	1.18	-7.4	-18.4	1.1	1.05	-4.9	x
O=C(CSc1nc2c(c(=O)n1-c1ccc(F)cc1)SCC2)N1CCCC1	2.06*	-3.1	-106.5	1	1.14	-13.5	8.3
N[C@@H](Cc1ccccc1)c1nnc(SC/C=C/c2ccccc2)o1	0.944	x	5.6	x	0.961	3.9	x
CCN1/C(=C/c2ccc3cc(C)ccc3[n+]2CC)Sc2cc(C)c(C)cc21	0.682	x	31.8	0.3	0.834	16.6	x
O=C(O)CCn1nnc(-c2cccs2)n1	2.03*	0.5	-103.2	1	1.03	-3.5	-0.3
O=C(NNC1=NCCC1)c1ccc(Br)cc1	2.61*	-1.0	-160.7	1	0.98	2.0	-43.9
Cn1c(=O)[nH]c(=O)c2c1nc(NCCCO)n2Cc1ccc(F)cc1	1.13	4.1	-13.0	1	1.04	-3.7	x
Cc1cc(C)n2nc(CC(=O)NNC(=O)COc3cccc(C)c3C)nc2n1	2.06*	x	-105.6	x	0.905	9.5	-25.9
CN1CCN(CCNC(=O)Cn2c(=O)c3cccn3c3ccc(F)cc32)CC1	0.614	x	38.6*	x	0.929	7.1	35.4
SMILES	hIAP act	bIAP inh	hIAP block	bIAP act	mIAP activ	mIAP inh	hIAP act conf
CCc1ccc2nc(Nc3nc(COC)cc(=O)[nH]3)nc(C)c2c1	2.11*	-32.3	-110.5	1.3	1.05	-5.5	-30.6
COc1cc(/C=C2/C(=O)NN(c3cccc(Cl)c3)C2=O)cc(OC)c1O	0.501	x	49.9*	x	0.768	23.2	9.1
CN1C(=O)/C(=C/c2cc(N=Nc3ccccc3)ccc2O)SC1=S	0.536	28.5	46.4*	0.7	0.598	40.2*	-53.6
CCOC(=O)[C@@H]1[C@H]2COc3ccccc3[C@H]2N2C(=O)N(c3ccccc3)C(=O)[C@]12C	0.988	x	1.2	x	1.04	-3.9	x
Cc1cc(N(C)/N=C/c2ccccc2O)nc(-c2ccccc2O)n1	2.3*	-22.8	-130.4	1.2	1.11	-11.4	-37.1
CCCOc1ccc(C(=O)NCC(c2ccco2)N(C)C)cc1OC (configuration not stated)	0.983	-0.8	1.7	1	0.981	1.9	x
COc1ccc(OC)c(NC(=O)c2cc(-c3cc(C)c(C)cc3O)n[nH]2)c1	2.17*	x	-116.7	x	1.01	-0.6	6.0
CC(C1CC2CCC1C2)N1CC(O)=C(c2nc3ccccc3[nH]2)C1=N (configuration not stated)	1.84	x	-83.7	x	1.03	-3.5	x
CCCOc1ccc(C(=O)NNC(=S)NC(C)=O)cc1	2.18*	-67.7	-117.7	1.7	0.902	9.8	-12.9
CCn1cc(C(=O)NCCCOC)c(=O)c2cc(S(=O)(=O)N3CCCC3)ccc21	0.611	x	38.9*	x	0.983	1.7	-23.3
COc1ccc(CCNC(=O)Cn2c(=O)[nH]c3ccsc3c2=O)cc1OC	1.19	-5.2	-19.4	1.1	1.11	-10.6	x
COc1ccc(OC)c(NC(=O)C2CC(/C=C/c3ccccc3)=NO2)c1 (configuration not stated)	0.99	x	1.0	x	0.955	4.5	x
C=CCN1C(=O)C2(NNc3ccccc3O2)c2ccccc21 (configuration not stated)	6.66*	-286.0	i	3.9*	1.06	-6.0	-92.8*
NS(=O)(=O)c1ccc2nc(NC(=O)c3ccc4ncsc4c3)sc2c1	0.644	x	35.6*	x	1.04	-4.1	-18.8
CCOC(=O)C1=C(COC(=O)C(C)(C)Oc2ccc(Cl)cc2)NC(=O)NC1C (configuration not stated)	0.865	x	13.5	x	0.929	7.1	x
COc1ccc(S(=O)(=O)N(C)C[C@H]2Oc3ccc(NC(=O)Nc4ccc5c(c4)OCO5)cc3CC(=O)N([C@@H](C)CO)C[C@@H]2C)cc1	1.18	x	-17.5	x	1.44	-43.9	x
O=C(CSc1nc(-c2cccs2)cc(C(F)(F)F)n1)NCc1ccccc1	0.634	22.8	36.6*	0.8	0.996	0.4	36.7
COc1ccccc1C1CN(c2ccccc2)N=C1c1cccs1 (configuration not stated)	0.403	-24.6	59.7*	1.2	1.53	-52.9	-128.2*
Cc1cc(/C=N/NC(N)=S)c(O)c(/C=N/NC(N)=S)c1	2.79*	x	-178.5	x	0.811	18.9	-56.4
CC(Sc1nnc(C2CC2)n1C1CC1)C(=O)N(C)C1(C#N)CCCCC1 (configuration not stated)	0.994	x	0.6	x	1.01	-0.8	x
NC1=NN=C(N2N=C(c3ccco3)CC2(O)C(F)(F)F)n2ncnc2C1 (configuration not stated)	2.53*	-61.4	-153.3	1.6	0.648	35.2	-1.2
CCCCC#Cc1cncc(C(=O)N/N=C/c2cccc(OC)c2)c1	0.598	x	40.2*	x	0.958	4.2	-36.6
O=C(NNC(=O)c1n[nH]c(=O)c2ccccc12)c1ccc(Br)cc1	2.13*	x	-112.9	x	0.854	14.6	-11.9
CNc1nnc(SCC(=O)c2c(N)n(C3CC3)c(=O)[nH]c2=O)s1	1.13	x	-12.8	x	0.934	6.6	x
